Test results from PMC9298613 (Journal of Food and Drug Analysis, 2018).
Blank lines part the entries; values can stand above or below the molecule they belong to.

How the values were obtained:
[1] = Pharmacokinetics of APZ in rat plasma; assay type: in vivo, Wistar rats
CYP2D6 = assay: Western blot of hepatic CYP2D6 protein expression; assay type: in vivo, Wistar rats; settings: for Reduction of CYP2D6 protein: rat received SA, compared with rats received APZ alone
Outline: (§1)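 Wistar rats (190–210 g, n = 6/group), food withheld 12 h beforehand. Antipsychotic test compound 3 mg/kg p.o. once on day 15 or daily for 15 days; controls given oral saline for 15 days. After ether euthanasia, liver excised. 25 μg hepatic protein run on 10% SDS gel, transferred to PVDF, primary antibody overnight at 4 °C, HRP secondary 60 min. Chemiluminescence, densitometry, β-actin also probed. Mean ± SD, ANOVA/Dunnett.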

CYP3A2 = assay: Western blot of hepatic CYP3A2 protein expression; assay type: in vivo, Wistar rats; settings: for Reduction of CYP3A2 protein: rat received SA, compared with rats received APZ alone
Outline: as §1

CYP3A2 and CYP2D6 = assay: Hepatic CYP3A2 and CYP2D6 protein expression, summary statements; assay type: in vivo, Wistar rats; settings: APZ after single or multiple dosing
Outline: as §1

[2] = at steady state; cited from earlier work
[3] = administration of SA, in contrast to rats treated with multiple doses of APZ, p <0.05
[4] = animals treated with SA for 15 days, compared to rats treated with a single dose of APZ
[5] = APZ 3 mg/kg p.o. daily for 15 days (multiple doses), with or without SA 20 mg/kg p.o. for 15 days, mean ± SD, n = 6
[6] = Wistar, rat, plasma, po, 3 mg/kg
[7] = multiple dose of APZ 3 mg/kg p.o. 15 days, compared to normal controls, p < 0.05
[8] = single dose of APZ 3 mg/kg p.o., liver, compared with normal controls, p <0.05

- Change in T1/2 of APZ on co-administration of SA (in words) ([1]; APZ single dose, SA 20 mg/kg p.o. for 15 days, compared with APZ alone): without a significant change
- Reduction in hepatic expression of CYP2D6 (CYP2D6; [3]): 65.76%
- Reduction of CYP2D6 hepatic protein (CYP2D6; [4]): 34.06%
- Reduction of CYP2D6 protein (CYP2D6; multiple dose study, p <0.05): 71.15%
- Reduction of CYP2D6 protein (CYP2D6; single dose study, p <0.05): 53.84%
- Reduction in hepatic expression of CYP3A2 (CYP3A2; [3]): 54.68%
- Reduction of CYP3A2 hepatic protein (CYP3A2; [4]): 31.57%
- Reduction of CYP3A2 protein (CYP3A2; multiple dose study, p <0.05): 73.75%
- Reduction of CYP3A2 protein (CYP3A2; single dose study, p <0.05): 50.52%
SMILES: COc1cc(C=CC(=O)O)cc(OC)c1O [SA, 3,5-dimethoxy-4-hydroxycinnamic acid]

SMILES: O=C1CCc2ccc(OCCCCN3CCN(c4cccc(Cl)c4Cl)CC3)cc2N1 [APZ, 7-[4-[4-(2,3-dichlorophenyl)-1-piperazinyl]butoxy]-3,4-dihydrocarbostyril]
- AUMC 0-∞ [1, 5]: 3443.83 ± 234.17 ng/ml × h^^2
- CL [1, 5]: 2.28 ± 0.09 mL/h/kg
- Ke [1, 5]: 0.04 ± 0.005 h⁻¹
- Vd [1, 5]: 0.06501 ± 0.00653 L/kg
- Tmax [1, 6]: 8 h
- k el [1, 6]: 1.11e-05 s⁻¹
- AUC(0-t) ([1]; Wistar, rat, plasma, po, 3 mg/kg, AUC 0-t, APZ 3 mg/kg p.o. daily for 15 days (multiple doses), with or without SA 20 mg/kg p.o. for 15 days, mean ± SD, n = 6): 122 ± 3.45 ng·h/mL
- AUC(0-inf) ([1]; Wistar, rat, plasma, po, 3 mg/kg, AUC 0-∞, APZ 3 mg/kg p.o. daily for 15 days (multiple doses), with or without SA 20 mg/kg p.o. for 15 days, mean ± SD, n = 6): 132 ± 4.85 ng·h/mL
- Cmax ([1]; Wistar, rat, plasma, po, 3 mg/kg, Cmax, APZ 3 mg/kg p.o. daily for 15 days (multiple doses), with or without SA 20 mg/kg p.o. for 15 days, mean ± SD, n = 6): 7.08 ± 0.89 ng/mL
- MRT inf ([1]; Wistar, rat, plasma, po, 3 mg/kg, MRT 0-∞, APZ 3 mg/kg p.o. daily for 15 days (multiple doses), with or without SA 20 mg/kg p.o. for 15 days, mean ± SD, n = 6): 26.1 ± 1.01 h
- half-life ([1]; Wistar, rat, plasma, po, 3 mg/kg, T1/2, APZ 3 mg/kg p.o. daily for 15 days (multiple doses), with or without SA 20 mg/kg p.o. for 15 days, mean ± SD, n = 6): 19.8 ± 2.52 h
- Enhancement in liver expression of CYP2D6 (CYP2D6; [7]): 91.17%
- Increase in CYP2D6 expression (CYP2D6; [8]): 82%
- Increases in CYP3A2 and CYP2D6 expressions in hepatic tissues (CYP3A2 and CYP2D6): 2–3 folds
- APZ converted to the major metabolite DAPZ [2]: about 40%
- Enhancement in liver expression of CYP3A2 (CYP3A2; [7]): 135.29%
- Enhancement in CYP3A2 protein expression (CYP3A2; [8]): 90%
